# Like-named read-outs stand apart in the source and are kept apart here.
# Legend:
# HepG2 = test: Antiproliferative activity; format: cell-based; details: Homo sapiens, HepG2, 48 h, read-out: antiproliferative activity IC50, HepG2
# [1] = system: normal fibroblasts (WI-38); test: Cytotoxicity; details: for IC50: read-out: IC50, normal fibroblasts WI-38; for selectivity index (SI): SI = WI-38 IC50/IC50 against cancer cells; for toxicity to the normal fibroblasts (in words): WI-38 versus cancer cells
# MCF-7 cells [2] = test: Cell cycle analysis; format: cell-based, human; details: MCF7, IC50 concentration, 48 h
# MCF-7 cells [3] = test: Apoptosis assay by annexin V-PI; format: cell-based, human; details: MCF7, IC50 concentration, 48 h; for necrotic cells (upper left quadrant, UL): DMSO 0.1%
# In short: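 MCF-7 cells seeded at 1 × 10⁵ cells per mL and held overnight at 37 °C, 5% CO₂. Test compound or DMSO added in fresh medium for 48 h. Cells trypsinized, washed twice in PBS, and stained 15 min with annexin V-FITC plus propidium iodide in binding buffer. Flow cytometry scored early apoptotic (LR), late apoptotic (UR) and necrotic (UL) quadrants.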
Compound,IC50 (HepG2),"IC50 ([1]; Homo sapiens, WI-38, 48 h)",selectivity index (SI) [1],further results
"COc1cccc2c1C(=O)c1c(O)c3c(c(O)c1C2=O)C[C@@](O)(C(=O)CO)C[C@@H]3O[C@H]1C[C@H](N)[C@H](O)[C@H](C)O1 [DOX, Doxorubicin, reference compound]",4.5 ± 0.2 µM,–,–,–
"N#CC(C(=O)Nc1nnc(NC(=O)c2ccccc2)s1)C(=S)Nc1ccccc1 (centres unmarked) [Compound 16, N-(5-(2-Cyano-3-(phenylamino)-3-thioxopropanamido)-1,3,4-thiadiazol-2-yl)benzamide]",14.7 ± 2.3 µM,85.9 ± 1.9 µM,4.1,–
"N#CC(=Cc1ccco1)C(=O)Nc1nnc(NC(=O)c2ccccc2)s1 [Compound 7c, N-(5-(2-Cyano-3-(furan-2-yl)acrylamido)-1,3,4-thiadiazol-2-yl)benzamide]",16.3 ± 1.8 µM,22.6 ± 3 µM,0.8,–
"CSC(SC)=C(C#N)C(=O)Nc1nnc(NC(=O)c2ccccc2)s1 [Compound 17, N-(5-(2-Cyano-3,3-bis(methylthio)acrylamido)-1,3,4-thiadiazol-2-yl)benzamide]",12.5 ± 1 µM,81.2 ± 4.1 µM,6.0,–
"N#CC(C(=O)Nc1nnc(NC(=O)c2ccccc2)s1)=C1Oc2cccnc2O1 [Compound 20, N-(5-(2-([1,3]dioxolo[4,5-b]pyridin-2-ylidene)-2-cyanoacetamido)-1,3,4-thiadiazol-2-yl)benzamide]",29.6 ± 3.1 µM,42.7 ± 2.7 µM,1.5,–
"N#CC(C(=O)Nc1nnc(NC(=O)c2ccccc2)s1)=C1SCCN1c1ccccc1 [Compound 14, N-(5-(2-Cyano-2-(3-phenylthiazolidin-2-ylidene)acetamido)-1,3,4-thiadiazol-2-yl)benzamide]",> 100 µM,53.8 ± 3.4 µM,0.8,–
"Cc1cc(-c2ccccc2)n(-c2nnc(NC(=O)c3ccccc3)s2)c(=O)c1C#N [Compound 10, N-(5-(3-Cyano-4-methyl-2-oxo-6-phenylpyridin-1(2H)-yl)-1,3,4-thiadiazol-2-yl)benzamide]",19.4 ± 1.5 µM,> 100 µM,1.7,–
"N#CC(C(=O)Nc1nnc(NC(=O)c2ccccc2)s1)=C1Nc2ccccc2N1 [Compound 18, N-(5-(2-Cyano-2-(1,3-dihydro-2H-benzo[d]imidazole-2-ylidene)acetamido)-1,3,4-thiadiazol-2-yl)benzamide]",47.3 ± 8.2 µM,> 100 µM,1.5,–
"COc1cc(C=C(C#N)C(=O)Nc2nnc(NC(=O)c3ccccc3)s2)ccc1O [Compound 7f, N-(5-(2-Cyano-3-(4-hydroxy-3-methoxyphenyl)acrylamido)-1,3,4-thiadiazol-2-yl)benzamide]",21.3 ± 3.7 µM,14.5 ± 0.3 µM,0.9,–
"N#CCC(=O)Nc1nnc(NC(=O)c2ccccc2)s1 [Compound 3, N-(5-(2-Cyanoacetamido)-1,3,4-thiadiazol-2-yl)benzamide]",31.3 ± 5.1 µM,37.4 ± 2.5 µM,1.2,–
"N#CC(C(=O)Nc1nnc(NC(=O)c2ccccc2)s1)=C1Nc2ccccc2O1 [Compound 19, N-(5-(2-(Benzo[d]oxazol-2(3H)-ylidene)-2-cyanoacetamido)-1,3,4-thiadiazol-2-yl)benzamide]",19.4 ± 1.5 µM,60.3 ± 3.7 µM,6.1,"cells arrested at G2/M (MCF-7 cells [2]; DMSO 4.6%): 23.3%; necrotic cells (upper left quadrant, UL) (MCF-7 cells [3]): 15%; early apoptosis (lower-right quadrant, LR) (MCF-7 cells [3]; DMSO 3.2%): 15%"
"O=C(Nc1nnc(NC(=O)c2cc3ccccc3oc2=O)s1)c1ccccc1 [Compound 5, N-(5-Benzamido-1,3,4-thiadiazol-2-yl)-2-oxo-2H-chromene-3-carboxamide]",63.9 ± 8.9 µM,91.2 ± 4.6 µM,1.5,–
"Nc1nnc(NC(=O)c2ccccc2)s1 [Compound 2, N-(5-Amino-1,3,4-thiadiazol-2-yl)benzamide]",14.1 ± 1.5 µM,17.6 ± 4.1 µM,1.0,–
"N#Cc1c(Nc2ccccc2)n2nc(NC(=O)c3ccccc3)sc2nc1=O [Compound 15, N-(6-Cyano-7-oxo-5-(phenylamino)-7H-[1,3,4]thiadiazolo[3,2-a]pyrimidin-2-yl)benzamide]",16.8 ± 1.7 µM,19.4 ± 1.5 µM,1.4,–
"N#CC(C(=O)Nc1nnc(NC(=O)c2ccccc2)s1)=C1SC(=O)CN1c1ccccc1 [Compound 12, N-(5-(2-Cyano-2-(5-oxo-3-phenylthiazolidin-2-ylidene)acetamido)-1,3,4-thiadiazol-2-yl)benzamide]",69.5 ± 6.5 µM,> 100 µM,–,–
"N-(5-(2-Cyano-2-(4,6-dioxo-1-phenylpiperidin-2-ylidene)acetamido)-1,3,4-thiadiazol-2-yl)benzamide [Compound 13]",–,–,0.5,"IC50 ([1]; MTT, 48 h, mean ±SEM, three independent experiments): 23.6 ± 3.2 µM"
"Cc1cc(C)n(-c2nnc(NC(=O)c3ccccc3)s2)c(=O)c1C#N [Compound 9, N-(5-(3-Cyano-4,6-dimethyl-2-oxopyridin-1(2H)-yl)-1,3,4-thiadiazol-2-yl)benzamide]",39.1 ± 2.7 µM,50.4 ± 0.9 µM,2.5,–
"N=c1oc2ccccc2cc1C(=O)Nc1nnc(NC(=O)c2ccccc2)s1 [Compound 4, N-(5-Benzamido-1,3,4-thiadiazol-2-yl)-2-imino-2H-chromene-3-carboxamide]",48.5 ± 2.9 µM,29.4 ± 2.2 µM,1.3,toxicity to the normal fibroblasts (in words) [1]: toxic to the normal fibroblasts
"COc1ccc(C=C(C#N)C(=O)Nc2nnc(NC(=O)c3ccccc3)s2)cc1 [Compound 6b, N-(5-(2-Cyano-3-(4-methoxyphenyl)acrylamido)-1,3,4-thiadiazol-2-yl)benzamide]",15.9 ± 1.3 µM,50.4 ± 0.9 µM,4.9,"sub-G1 percent of cells (MCF-7 cells [2]; DMSO 7.4%): 53.6%; induction of apoptosis (in words) (MCF-7 cells [3]): did not induce apoptosis; necrotic cells (upper left quadrant, UL) (MCF-7 cells [3]): 12.5%"
"N#CC(=Cc1ccc(Cl)cc1)C(=O)Nc1nnc(NC(=O)c2ccccc2)s1 [Compound 7b, N-(5-(3-(4-Chlorophenyl)-2-cyanoacrylamido)-1,3,4-thiadiazol-2-yl)benzamide]",14.7 ± 2.1 µM,42.1 ± 2.7 µM,2.4,–
"N#CC(=Cc1ccc(Cl)cc1Cl)C(=O)Nc1nnc(NC(=O)c2ccccc2)s1 [Compound 7a, N-(5-(2-Cyano-3-(2,4-dichlorophenyl)acrylamido)-1,3,4-thiadiazol-2-yl)benzamide]",6.34 ± 0.9 µM,9.18 ± 3.6 µM,1.5,toxicity to the normal fibroblasts (in words) [1]: toxic to the normal fibroblasts
"N#CC(=Cc1ccc([N+](=O)[O-])cc1)C(=O)Nc1nnc(NC(=O)c2ccccc2)s1 [Compound 7e, N-(5-(2-Cyano-3-(4-nitrophenyl)acrylamido)-1,3,4-thiadiazol-2-yl)benzamide]",56.3 ± 7.8 µM,23.4 ± 3.6 µM,0.4,–
"N#CC(=Cc1cccs1)C(=O)Nc1nnc(NC(=O)c2ccccc2)s1 [Compound 7d, N-(5-(2-Cyano-3-(thiophen-2-yl)acrylamido)-1,3,4-thiadiazol-2-yl)benzamide]",66.1 ± 3.5 µM,12.3 ± 1.2 µM,0.4,toxicity to the normal fibroblasts (in words) [1]: toxic to the normal fibroblasts
